Laboratory results published in ChEMBL document CHEMBL1125540, “Antiviral and antitumor structure-activity relationship studies on tetracyclic eudistomines” (1992).
Converted amounts (≈) assume the structure as drawn.

Experiments:
Format in all cases: functional
Vero [1] = test: Evaluation for antiviral activity against parainfluenza-3 virus in Vero cell cultures (Concentration required to reduce virus-induced cytopathogenicity by 50%); conditions: Chlorocebus sabaeus
In short: (§1)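 Vero cultures were infected with parainfluenza-3, reovirus-1, Sindbis, Coxsackie B4 or Semliki forest virus. Values are concentrations giving 50% reduction of virus-induced cytopathogenicity, or a microscopically detectable alteration of normal cell morphology for cytotoxicity. Each is the average of two separate experiments.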

[2] = Evaluated for antiviral activity against herpes simplex virus-1(KOS) in primary rabbit kidney cell cultures(PRK) (Concentration required to reduce virus-induced cytopathogenicity by 50%); conditions: Oryctolagus cuniculus
[3] = Evaluation for antiviral activity against herpes simplex virus-2(196) in primary rabbit kidney cell cultures(PRK) (Concentration required to reduce virus-induced cytopathogenicity by 50%); conditions: Oryctolagus cuniculus
Vero [4] = test: Evaluation for antiviral activity against Coxsackie virus B4 in Vero cell cultures (Concentration required to reduce virus-induced cytopathogenicity by 50%); conditions: Chlorocebus sabaeus; in short: as §1
[5] = Evaluation for antiviral activity against herpes simplex virus-2(G) in primary rabbit kidney cell cultures(PRK) (Concentration required to reduce virus-induced cytopathogenicity by 50%); conditions: Oryctolagus cuniculus
HeLa [6] = test: Compound was evaluated for antiviral activity against respiratory syncitial virus (long) in HeLa cell cultures (Concentration required to reduce virus-induced cytopathogenicity by 50%); conditions: Homo sapiens
In short: (§2)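 HeLa cultures were infected with respiratory syncytial, vesicular stomatitis, Coxsackie B4 or polio-1 virus. The antiviral end-point is 50% reduction of virus-induced cytopathogenicity. Cytotoxicity is the minimum concentration producing microscopically detectable alteration of normal cell morphology.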

Vero [7] = test: Evaluation for antiviral activity against reo virus-1 in Vero cell cultures (Concentration required to reduce virus-induced cytopathogenicity by 50%); conditions: Chlorocebus sabaeus; in short: as §1
Vero [8] = test: Evaluation for antiviral activity against Sindbis virus in Vero cell cultures (Concentration required to reduce virus-induced cytopathogenicity by 50%); conditions: Chlorocebus sabaeus; in short: as §1
L1210 = test: Inhibitory effect on the proliferation of murine leukemia cells (L1210); conditions: Mus musculus, read-out: ID50 (the source's name)
In short: (§3)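 Proliferation assay in murine leukemia L1210, human T-lymphoblast Molt-4F and human T-lymphocyte MT-4 cells. ID50 is the dose inhibiting tumor cell proliferation by 50%, expressed in μg/mL.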

HeLa [9] = test: Evaluation for antiviral activity against polio virus-1 in HeLa cell cultures (Concentration required to reduce virus-induced cytopathogenicity by 50%); conditions: Homo sapiens; in short: as §2
HeLa [10] = test: Evaluation for antiviral activity against vesicular stomatitis virus in HeLa cell cultures (Concentration required to reduce virus-induced cytopathogenicity by 50%); conditions: Homo sapiens; in short: as §2
[11] = Evaluation in PRK cell cultures for cytotoxicity that is to cause microscopically detectable alteration of normal cell morphology; conditions: Oryctolagus cuniculus
MT4 = test: Inhibitory effect on the proliferation of human T-lymphocyte (MT-4); conditions: read-out: ID50 (the source's name); in short: as §3
MOLT-4F = test: Inhibitory effect on the proliferation of human T-lymphoblast cells (Molt-4F); conditions: read-out: ID50 (the source's name); in short: as §3
[12] = Evaluation for antiviral activity against herpes simplex virus-1 (McIntyre) in primary rabbit kidney cell cultures(PRK) (Concentration required to reduce virus-induced cytopathogenicity by 50%); conditions: Oryctolagus cuniculus
Vero [13] = test: Evaluation for antiviral activity against forest virus in Vero cell cultures (Concentration required to reduce virus-induced cytopathogenicity by 50%); conditions: Chlorocebus sabaeus; in short: as §1
HeLa [14] = test: Evaluation in HeLa cell cultures for cytotoxicity that is to cause microscopically detectable alteration of normal cell morphology; conditions: Homo sapiens; in short: as §2
HeLa [15] = test: Evaluation for antiviral activity against Coxsackie virus B4 in HeLa cell cultures (Concentration required to reduce virus-induced cytopathogenicity by 50%); conditions: Homo sapiens; in short: as §2
[16] = Evaluation for antiviral activity against herpes simplex virus-1(F) in primary rabbit kidney cell cultures(PRK) (Concentration required to reduce virus-induced cytopathogenicity by 50%); conditions: Oryctolagus cuniculus
[17] = Evaluation for antiviral activity against herpes simplex virus-2(Lyons) in primary rabbit kidney cell cultures(PRK) (Concentration required to reduce virus-induced cytopathogenicity by 50%); conditions: Oryctolagus cuniculus
[18] = Evaluation for antiviral activity against vesicular stomatitis virus in primary rabbit kidney cell cultures(PRK) (Concentration required to reduce virus-induced cytopathogenicity by 50%); conditions: Oryctolagus cuniculus
Vero [19] = test: Evaluation in Vero cell cultures for cytotoxicity that is to cause microscopically detectable alteration of normal cell morphology; conditions: Chlorocebus sabaeus; in short: as §1
[20] = Evaluation for antiviral activity against vaccinia virus in primary rabbit kidney cell cultures(PRK) (Concentration required to reduce virus-induced cytopathogenicity by 50%); conditions: Oryctolagus cuniculus
[21] = Evaluation for antiviral activity against herpes simplex virus-1(TK-) (B2006) in primary rabbit kidney cell cultures(PRK) (Concentration required to reduce virus-induced cytopathogenicity by 50%); conditions: Oryctolagus cuniculus
Influenza A virus = test: Concentration required to reduce influenza virus A (ishikawa) induced cytopathogenicity by 50%
In short: (§4)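 Influenza A and B virus replication in MDCK cultures. Antiviral value is the concentration giving 50% reduction of virus-induced cytopathogenicity. Cytotoxicity is the concentration causing a microscopically detectable change in normal cell morphology.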

Influenza B virus = test: Concentration required to reduce influenza virus B (singapore) induced cytopathogenicity by 50%; in short: as §4
MDCK = test: Compound was evaluated in MDCK cell cultures for cytotoxicity that is to cause microscopically detectable alteration of normal cell morphology; conditions: Canis lupus familiaris; in short: as §4

SMILES | MIC (Vero [1]) [µg/mL] | MIC [2] [µg/mL] | MIC [3] [µg/mL] | MIC (Vero [4]) [µg/mL] | MIC [5] [µg/mL] | MIC (Vero [7]) [µg/mL] | MIC (Vero [8]) [µg/mL] | IC50 (L1210) [µg/mL] | MIC (HeLa [9]) [µg/mL] | MIC (HeLa [10]) [µg/mL] | MCC [11] [µg/mL] | IC50 (MOLT-4F) [µg/mL] | MIC [12] [µg/mL] | MIC (Vero [13]) [µg/mL] | MCC (HeLa [14]) [µg/mL] | MIC (HeLa [15]) [µg/mL] | MIC [17] [µg/mL] | MIC [18] [µg/mL] | MCC (Vero [19]) [µg/mL] | MIC [20] [µg/mL] | further results
COc1ccc2[nH]c3c(c2c1)CCN1OCSC[C@@H](N)[C@H]31 | > 1 | > 4 | > 4 | > 1 | > 4 | > 1 | > 1 | 6.54 (≈ 21.4 µM) | > 1 | > 1 | > 10 | 0.94 (≈ 3.08 µM) | > 4 | > 1 | 4 | > 1 | > 4 | > 4 | > 2.5 | > 4 | MIC (HeLa [6]): > 1.6 µg/mL; IC50 (MT4): 1.99 µg/mL (≈ 6.52 µM); MIC [16]: > 4 µg/mL; MIC [21]: > 4 µg/mL
Cn1c2c(c3ccccc31)CCN1OCSC[C@@H](N)[C@H]21 | > 10 | > 10 | – | > 10 | – | > 10 | > 10 | – | > 10 | > 10 | 40 | – | – | > 10 | > 10 | > 10 | > 10 | > 10 | > 40 | > 10 | –
N[C@@H]1CSCON2CCc3c([nH]c4ccccc34)[C@@H]12 | > 10 | > 10 | > 10 | > 10 | > 10 | > 10 | > 10 | 17.4 (≈ 63.2 µM) | > 10 | > 10 | 40 | 5.14 (≈ 18.7 µM) | > 10 | > 10 | > 10 | > 10 | > 10 | > 10 | 40 | > 10 | MIC (Influenza A virus): > 8 µg/mL; MIC (Influenza B virus): > 8 µg/mL; MIC (HeLa [6]): > 8 µg/mL; IC50 (MT4): 4.5 µg/mL (≈ 16.3 µM); MCC (MDCK): 15 µg/mL; MIC [16]: > 10 µg/mL; MIC [21]: > 10 µg/mL
Cn1c2c(c3ccccc31)CCN1OCSC[C@@H](N)[C@@H]21 | 0.7 (≈ 2.42 µM) | 3 (≈ 10.4 µM) | 1 (≈ 3.46 µM) | 0.7 (≈ 2.42 µM) | 0.7 (≈ 2.42 µM) | 1 (≈ 3.46 µM) | 2 (≈ 6.91 µM) | 0.56 (≈ 1.94 µM) | 2 (≈ 6.91 µM) | 7 (≈ 24.2 µM) | > 40 | 0.37 (≈ 1.28 µM) | 0.7 (≈ 2.42 µM) | 2 (≈ 6.91 µM) | > 10 | 7 (≈ 24.2 µM) | 0.7 (≈ 2.42 µM) | 7 (≈ 24.2 µM) | > 20 | 1.5 (≈ 5.18 µM) | IC50 (MT4): 0.69 µg/mL (≈ 2.38 µM); MIC [16]: 2 µg/mL (≈ 6.91 µM); MIC [21]: 7 µg/mL (≈ 24.2 µM)
COc1ccc2[nH]c3c(c2c1)CCN1OCSC[C@@H](N)[C@@H]31 | – | 0.045 (≈ 0.147 µM) | 0.02 (≈ 0.0655 µM) | 0.07 (≈ 0.229 µM) | 0.02 (≈ 0.0655 µM) | 0.07 (≈ 0.229 µM) | 0.02 (≈ 0.0655 µM) | 0.005 (≈ 0.0164 µM) | 0.02 (≈ 0.0655 µM) | 0.02 (≈ 0.0655 µM) | > 1 | 0.0062 (≈ 0.0203 µM) | 0.02 (≈ 0.0655 µM) | 0.07 (≈ 0.229 µM) | 0.4 | 0.02 (≈ 0.0655 µM) | 0.04 (≈ 0.131 µM) | 0.02 (≈ 0.0655 µM) | > 1 | 0.02 (≈ 0.0655 µM) | MIC (Influenza A virus): > 0.32 µg/mL; MIC (Influenza B virus): > 0.32 µg/mL; MIC (HeLa [6]): 0.15 µg/mL (≈ 0.491 µM); IC50 (MT4): 0.005 µg/mL (≈ 0.0164 µM); MCC (MDCK): 0.8 µg/mL; MIC [16]: 0.07 µg/mL (≈ 0.229 µM); MIC [21]: 0.04 µg/mL (≈ 0.131 µM)
N[C@H]1CSCON2CCc3c([nH]c4ccccc34)[C@@H]12 | 7 (≈ 25.4 µM) | 2 (≈ 7.26 µM) | 2 (≈ 7.26 µM) | 7 (≈ 25.4 µM) | 2 (≈ 7.26 µM) | 20 (≈ 72.6 µM) | 20 (≈ 72.6 µM) | 1.24 (≈ 4.5 µM) | > 10 | 7 (≈ 25.4 µM) | > 10 | 1.54 (≈ 5.59 µM) | 2 (≈ 7.26 µM) | 10 (≈ 36.3 µM) | 40 | > 10 | 2 (≈ 7.26 µM) | 2 (≈ 7.26 µM) | 40 | 2 (≈ 7.26 µM) | MIC (Influenza A virus): 3 µg/mL (≈ 10.9 µM); MIC (Influenza B virus): 3 µg/mL (≈ 10.9 µM); MIC (HeLa [6]): 3 µg/mL (≈ 10.9 µM); MCC (MDCK): 40 µg/mL; MIC [16]: 2 µg/mL (≈ 7.26 µM); MIC [21]: 7 µg/mL (≈ 25.4 µM)
